15 compounds from ChEMBL document CHEMBL4118150, “2-Methylacrylamide as a bioisoster of thiourea group for 1,3-dibenzylthioureido TRPV1 receptor antagonists” (Bioorg Med Chem Lett, 2018) can be followed below.

Experiment [1] concerns the target T1, Transient receptor potential cation channel subfamily V member 1 (Rattus norvegicus, UniProt O35433). The experiment can be described thus: Agonist activity at TRPV1 in neonatal rat DRG neurons assessed as increase in calcium influx after 10 mins in presence of 45Ca2+ by Beckman CP scintillation counting method. The method in brief: (§1)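 45Ca2+ uptake in cultured spinal sensory neurons from neonatal rat. Antagonist mode: derivatives were tested against 0.5 μM capsaicin, and IC50 is the concentration that cuts the capsaicin response by 50%. Agonist mode: EC50 is the concentration giving 50% of the maximal response. Values were estimated from at least 3 replicates at each concentration.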

Experiment [2] addresses T1, Transient receptor potential cation channel subfamily V member 1. The experiment can be described thus: Antagonist activity at TRPV1 in neonatal rat DRG neurons assessed as inhibition of capsaicin-induced intracellular calcium after 10 mins in presence of 45Ca2+ by Beckman CP scintillation counting method. The class given is cell-based. The method in brief: as §1
(A change in cytosolic calcium serves as a functional read-out for many receptors and channels.)

Experiment [3] deals with Transient receptor potential cation channel subfamily V member 1 (Rattus norvegicus) (UniProt O35433). The experiment can be described thus: Potency index, ratio of IC50 for ATC-120 to IC50 for test compound for antagonist activity at TRPV1 in neonatal rat DRG neurons.
Transient receptor potential cation channel subfamily V member 1 (Rattus norvegicus), sequence (O35433 whole entry): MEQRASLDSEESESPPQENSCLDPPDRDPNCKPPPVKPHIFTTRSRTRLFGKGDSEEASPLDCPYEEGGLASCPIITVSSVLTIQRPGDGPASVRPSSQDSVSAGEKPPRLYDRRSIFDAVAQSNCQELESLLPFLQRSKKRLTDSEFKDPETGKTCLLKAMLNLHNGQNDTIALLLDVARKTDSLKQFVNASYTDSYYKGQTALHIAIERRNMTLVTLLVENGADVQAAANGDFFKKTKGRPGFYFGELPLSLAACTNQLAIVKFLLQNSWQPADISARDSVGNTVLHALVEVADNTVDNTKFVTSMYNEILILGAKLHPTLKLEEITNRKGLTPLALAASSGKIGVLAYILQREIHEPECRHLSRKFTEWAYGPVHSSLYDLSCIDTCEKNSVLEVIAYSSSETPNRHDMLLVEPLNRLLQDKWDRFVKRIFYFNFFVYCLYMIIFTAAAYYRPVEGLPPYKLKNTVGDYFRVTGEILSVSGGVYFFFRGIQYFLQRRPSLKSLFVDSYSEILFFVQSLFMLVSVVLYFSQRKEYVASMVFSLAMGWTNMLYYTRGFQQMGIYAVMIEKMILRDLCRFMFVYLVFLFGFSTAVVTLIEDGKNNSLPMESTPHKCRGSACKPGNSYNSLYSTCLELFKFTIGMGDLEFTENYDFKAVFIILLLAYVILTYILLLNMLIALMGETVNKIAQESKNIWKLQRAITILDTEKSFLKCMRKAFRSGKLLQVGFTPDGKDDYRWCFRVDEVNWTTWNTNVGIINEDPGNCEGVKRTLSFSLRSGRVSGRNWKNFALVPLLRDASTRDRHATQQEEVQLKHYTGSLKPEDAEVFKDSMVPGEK

T1 sequence (O35433 whole entry): as above

For the compound `C[C@@H](NC(=S)NCc1ccc(C(C)(C)C)cc1)c1ccc(NS(C)(=O)=O)cc1`, the EC50 in experiment [1] was more than 100 µM.

Consider `C[C@@H](NC(=O)NCc1ccc(C(C)(C)C)cc1)c1ccc(NS(C)(=O)=O)cc1`, for which the 50% inhibitory concentration (IC50) in experiment [2] stood at 680 nM. Also, the EC50 in experiment [1] was more than 100 µM.

Consider `C[C@@H](NC(=S)/C=C/c1ccc(C(C)(C)C)cc1)c1ccc(NS(C)(=O)=O)cc1`, for which the IC50 in experiment [2] came out at 5000 nM. The EC50 in experiment [1] is more than 100 µM.

Take `C[C@@H](NC(=O)COc1ccc(C(C)(C)C)cc1)c1ccc(NS(C)(=O)=O)cc1`: the EC50 in experiment [1] is more than 100 µM.

With `CC(Cc1ccc(C(C)(C)C)cc1)C(=O)N[C@H](C)c1ccc(NS(C)(=O)=O)cc1` (mixture of isomers), in experiment [2], the IC50 is 270 nM. The EC50 in experiment [1] is more than 100 µM.

For the compound `C[C@@H](NC(=S)COc1ccc(C(C)(C)C)cc1)c1ccc(NS(C)(=O)=O)cc1`, in experiment [1], the EC50 is more than 100 µM.

With `C[C@@H](NC(=O)C#Cc1ccc(C(C)(C)C)cc1)c1ccc(NS(C)(=O)=O)cc1`, the EC50 in experiment [1] was more than 100 µM.

`C[C@@H](NC(=S)CCc1ccc(C(C)(C)C)cc1)c1ccc(NS(C)(=O)=O)cc1`: the IC50 in experiment [2] was 300 nM. Besides, the EC50 in experiment [1] is more than 100 µM.

`C[C@@H](NC(=O)CCc1ccc(C(C)(C)C)cc1)c1ccc(NS(C)(=O)=O)cc1`: the IC50 in experiment [2] was 240 nM. Besides, the EC50 in experiment [1] is more than 100 µM.

Regarding `C/C(=C\c1ccc(C(C)(C)C)cc1)C(=O)N[C@H](C)c1ccc(NS(C)(=O)=O)cc1`, in experiment [1], the EC50 was more than 100 µM.

Regarding `C[C@@H](NC(=O)/C=C/c1ccc(C(C)(C)C)cc1)c1ccc(NS(C)(=O)=O)cc1`, the 50% inhibitory concentration (IC50) in experiment [2] was found to be 160 nM. Besides, in experiment [1], the EC50 was more than 100 µM.

As to `C=Cc1cc([C@@H](C)NC(=O)/C(C)=C/c2ccc(C(C)(C)C)cc2)ccc1NS(C)(=O)=O`, in experiment [1], the EC50 was more than 100 µM. Further, the Ratio IC50 in experiment [3] was 2.

Turning to `C/C(=C\c1ccc(C(C)(C)C)cc1)C(=O)N[C@H](C)c1ccc(NS(C)(=O)=O)c(F)c1`, the EC50 in experiment [1] is more than 100 µM.

Regarding `C[C@@H](NC(=O)COc1ccc(C(C)(C)C)cc1)c1ccc(NS(C)(=O)=O)c(F)c1`, in experiment [1], the concentration for a half-maximal effect (EC50) was more than 100 µM.

Take `C[C@@H](N/C(COc1ccc(C(C)(C)C)cc1)=N/C#N)c1ccc(NS(C)(=O)=O)cc1`: in experiment [1], the EC50 was more than 100 µM.

What is called EC50 is the concentration needed to bring the measured effect to its halfway point. Broadly, the IC50 is the concentration at which inhibition is half-maximal.
